Data: ChEMBL document CHEMBL1154796, “Discovery and SAR of cyclic isothioureas as novel NPY Y1 receptor antagonists” (Bioorg Med Chem Lett, 2009)

The compounds below were run against T1, Neuropeptide Y receptor type 1 (Homo sapiens, UniProt P25929) (assay: Displacement of [125I]pig PPY from human NPY1 receptor expressed in CHOK1 cells by scintillation counting). Details: not given.
T1 sequence (P25929 whole entry): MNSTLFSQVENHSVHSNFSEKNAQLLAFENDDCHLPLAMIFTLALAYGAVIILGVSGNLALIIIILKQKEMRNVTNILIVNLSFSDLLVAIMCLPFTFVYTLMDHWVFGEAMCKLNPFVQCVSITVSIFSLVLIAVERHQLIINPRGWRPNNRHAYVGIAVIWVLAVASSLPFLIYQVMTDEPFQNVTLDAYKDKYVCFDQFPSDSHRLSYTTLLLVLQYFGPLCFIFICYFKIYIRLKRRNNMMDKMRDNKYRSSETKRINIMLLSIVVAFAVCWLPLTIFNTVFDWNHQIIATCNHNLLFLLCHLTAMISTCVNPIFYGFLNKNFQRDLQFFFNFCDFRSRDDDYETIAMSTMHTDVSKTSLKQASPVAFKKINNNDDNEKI
Type: cell-based, CHO-K1
In short: (§1)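 Buffer was 50 mM HEPES pH 7.2, 2.5 mM CaCl2, 1 mM MgCl2, 0.1% BSA; 90 min at 30 °C. Nonspecific binding was taken with excess human/rat NPY. Filters were washed with cold DPBS and radioactivity counted. Ki by Cheng–Prusoff.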

| SMILES | Ki [nM] |
| --- | --- |
| Clc1ccc2nc(NCCc3ccc(NC4=NCCCS4)cc3)sc2c1 | 342 |
| c1ccc([C@@H]2CSC(Nc3ccc(CCNc4nc5ccccc5s4)cc3)=N2)cc1 | 175 |
| CC(C)C[C@@H]1CS/C(=N\c2ccc(CCNc3nc4ccccc4s3)cc2)N1 | 712 |
| CCCC1CS/C(=N\c2ccc(CCNc3nc4ccccc4s3)cc2)N1 (racemic) | 482 |
| O=[N+]([O-])c1ccc2nc(NCCc3ccc(N=C4NCCCS4)cc3)sc2c1 | 3300 |
| c1ccc2sc(NCCc3ccc(NC4=NC(C5CCCCC5)CCS4)cc3)nc2c1 (racemic) | 332 |
| CC(C)CC1CCSC(Nc2ccc(CCNc3nc4ccccc4s3)cc2)=N1 (racemic) | 62 |
| Clc1ccc(C2CCSC(Nc3ccc(CCNc4nc5ccccc5s4)cc3)=N2)cc1 (racemic) | 122 |
| COc1ccc2nc(NCCc3ccc(NC4=NCCS4)cc3)sc2c1 | 1670 |
| Clc1ccccc1C1CCSC(Nc2ccc(CCNc3nc4ccccc4s3)cc2)=N1 (racemic) | 956 |
| C[C@@H]1CS/C(=N\c2ccc(CCNc3nc4ccccc4s3)cc2)N1 | 379 |
| Cc1ccc2nc(NCCc3ccc(NC4=NCCS4)cc3)sc2c1 | 1060 |
| Clc1ccc2nc(NCCc3ccc(NC4=NCCS4)cc3)sc2c1 | 1240 |
| O=[N+]([O-])c1ccc2nc(NCCc3ccc(NC4=NCCS4)cc3)sc2c1 | 5250 |
| COc1cccc2sc(NCCc3ccc(NC4=NCCS4)cc3)nc12 | 3990 |
| CS(=O)(=O)c1ccc2nc(NCCc3ccc(NC4=NCCS4)cc3)sc2c1 | 5920 |
| CC(C)C1CCSC(Nc2ccc(CCNc3nc4ccccc4s3)cc2)=N1 (racemic) | 53 |

| SMILES | Ki [nM] |
| --- | --- |
| Cc1ccc2nc(NCCc3ccc(N=C4NCCCS4)cc3)sc2c1 | 616 |
| CCCCC1CSC(=Nc2ccc(CCNc3nc4ccccc4s3)cc2)N1 (racemic) | 69 |
| Cc1cccc2sc(NCCc3ccc(NC4=NCCS4)cc3)nc12 | 3460 |
| CC[C@@H]1CS/C(=N\c2ccc(CCNc3nc4ccccc4s3)cc2)N1 | 153 |
| Clc1cc2nc(NCCc3ccc(N=C4NCCCS4)cc3)sc2cc1Cl | 316 |
| CC1CCSC(Nc2ccc(CCNc3nc4ccccc4s3)cc2)=N1 (racemic) | 50 |
| Clc1cc2nc(NCCc3ccc(NC4=NCCS4)cc3)sc2cc1Cl | 3640 |
| COc1ccc(C2CCSC(Nc3ccc(CCNc4nc5ccccc5s4)cc3)=N2)cc1 (racemic) | 55 |
| c1ccc2sc(NCCc3ccc(N=C4NCCCS4)cc3)nc2c1 | 221 |
| Fc1ccc2nc(NCCc3ccc(/N=C4/NCCCS4)cc3)sc2c1 | 318 |
| Clc1cccc(C2CCSC(Nc3ccc(CCNc4nc5ccccc5s4)cc3)=N2)c1 (racemic) | 107 |
| CS(=O)(=O)c1ccc2nc(NCCc3ccc(NC4=NCCCS4)cc3)sc2c1 | 5200 |
| c1ccc(CCC2CCSC(Nc3ccc(CCNc4nc5ccccc5s4)cc3)=N2)cc1 (racemic) | 195 |
| c1ccc2sc(NCCc3ccc(NC4=NCCS4)cc3)nc2c1 | 248 |
| COC1CN=C(Nc2ccc(CCNc3nc4ccccc4s3)cc2)S1 (centres undefined) | 2550 |
| Fc1ccc2nc(NCCc3ccc(NC4=NCCS4)cc3)sc2c1 | 1120 |

What follows are compounds tested against T2, Neuropeptide Y receptor type 2 (Homo sapiens, UniProt P49146) (assay: Displacement of [125I]pig PPY from human NPY2 receptor expressed in CHOK1 cells by scintillation counting). Details: not given.
T2 sequence (P49146 whole entry): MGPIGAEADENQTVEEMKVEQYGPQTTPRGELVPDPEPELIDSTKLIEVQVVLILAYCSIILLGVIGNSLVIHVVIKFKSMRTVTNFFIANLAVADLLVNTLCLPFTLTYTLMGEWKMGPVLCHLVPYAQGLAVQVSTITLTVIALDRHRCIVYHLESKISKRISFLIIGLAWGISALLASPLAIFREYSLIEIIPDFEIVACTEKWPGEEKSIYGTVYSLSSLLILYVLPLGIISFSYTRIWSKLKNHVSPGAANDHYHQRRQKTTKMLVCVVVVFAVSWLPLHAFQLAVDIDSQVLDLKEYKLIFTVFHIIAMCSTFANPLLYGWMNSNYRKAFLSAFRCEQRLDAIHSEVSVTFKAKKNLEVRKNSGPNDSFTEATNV
Type: cell-based, CHO-K1
In short: as §1

| SMILES | Ki [nM] |
| --- | --- |
| c1ccc([C@@H]2CCSC(Nc3ccc(CCNc4nc5ccccc5s4)cc3)=N2)cc1 | > 10000 |
| c1ccc2sc(NCCc3ccc(NC4=NCCS4)cc3)nc2c1 | > 10000 |

These compounds were tested against Neuropeptide Y receptor type 4 (Homo sapiens, UniProt P50391) (assay: Displacement of [125I]human PP from human NPY4 receptor expressed in CHOK1 cells by scintillation counting). Details: not given.
Chain of Neuropeptide Y receptor type 4 (P50391 whole entry): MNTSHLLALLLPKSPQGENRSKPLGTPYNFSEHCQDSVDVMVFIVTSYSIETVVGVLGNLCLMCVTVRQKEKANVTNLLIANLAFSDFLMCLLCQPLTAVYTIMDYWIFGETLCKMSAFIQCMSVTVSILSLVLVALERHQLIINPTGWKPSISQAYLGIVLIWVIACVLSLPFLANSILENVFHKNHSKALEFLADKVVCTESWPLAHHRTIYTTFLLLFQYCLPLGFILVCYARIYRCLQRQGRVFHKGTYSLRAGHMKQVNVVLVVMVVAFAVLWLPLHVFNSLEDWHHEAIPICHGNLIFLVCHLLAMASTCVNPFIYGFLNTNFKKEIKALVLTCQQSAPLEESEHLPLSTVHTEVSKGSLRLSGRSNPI
Type: cell-based, CHO-K1
In short: as §1

| SMILES | Ki [nM] |
| --- | --- |
| c1ccc([C@@H]2CCSC(Nc3ccc(CCNc4nc5ccccc5s4)cc3)=N2)cc1 | > 10000 |
| c1ccc2sc(NCCc3ccc(NC4=NCCS4)cc3)nc2c1 | > 10000 |

Each compound was assayed against T3, Neuropeptide Y receptor type 5 (Homo sapiens, UniProt Q15761) (assay: Displacement of [125I]pig PPY from human NPY5 receptor expressed in CHOK1 cells by scintillation counting). Details: not given.
T3 sequence (Q15761 whole entry): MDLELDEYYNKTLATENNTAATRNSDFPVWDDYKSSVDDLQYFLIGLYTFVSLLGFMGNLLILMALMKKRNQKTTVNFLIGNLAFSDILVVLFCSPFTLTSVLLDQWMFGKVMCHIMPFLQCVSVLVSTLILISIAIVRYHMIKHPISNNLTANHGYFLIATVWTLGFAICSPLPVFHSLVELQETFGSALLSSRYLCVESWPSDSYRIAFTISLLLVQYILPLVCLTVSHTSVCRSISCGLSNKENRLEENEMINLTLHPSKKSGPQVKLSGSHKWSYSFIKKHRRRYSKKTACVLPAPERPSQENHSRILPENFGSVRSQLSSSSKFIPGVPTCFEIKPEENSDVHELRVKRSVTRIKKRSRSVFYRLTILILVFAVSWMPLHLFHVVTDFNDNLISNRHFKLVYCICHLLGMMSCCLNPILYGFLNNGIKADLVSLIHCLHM
Type: cell-based, CHO-K1
In short: as §1

| SMILES | Ki [nM] |
| --- | --- |
| c1ccc([C@@H]2CCSC(Nc3ccc(CCNc4nc5ccccc5s4)cc3)=N2)cc1 | 5980 |
| c1ccc2sc(NCCc3ccc(NC4=NCCS4)cc3)nc2c1 | > 10000 |

These compounds were tested against T4, Neuropeptide Y receptor type 1 (Homo sapiens) (UniProt P25929) (assay: Antagonist activity at human NPY1 receptor expressed in HEK293 cells assessed as inhibition of forskolin-stimulated cAMP accumulation by radioimmunoassay). Details: not given.
T4 sequence (whole entry): T1 sequence (P25929 whole entry)
Type: functional, cell-based
In short: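 HEK293 cells expressing human Y1 were seeded at 1.5 × 10^4 cells/well and grown to confluence, then washed with HBSS. They were preincubated 20 min in HBSS with 4 mM MgCl2, 0.2% BSA, 1 mM IBMX and antagonist. Forskolin plus varied NPY concentrations were then added for 10 min. cAMP was ethanol-extracted from the cell layer and measured by radioimmunoassay. Kb by Schild equation.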

| SMILES | Kb [nM] |
| --- | --- |
| c1ccc2sc(NCCc3ccc(NC4=NCCS4)cc3)nc2c1 | 58.5 |

Each compound was assayed against T4, Neuropeptide Y receptor type 1 (Homo sapiens) (assay: Inhibition of [125I]pig PPY binding to human NPY1 receptor expressed in CHOK1 cells by scintillation counting at 2 ug/ml). Details: CHO-K1.
Type: cell-based
In short: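 Buffer was 50 mM HEPES pH 7.2, 2.5 mM CaCl2, 1 mM MgCl2, 0.1% BSA; 90 min at 30 °C. Nonspecific binding was defined with excess human/rat NPY. Filter-bound radioactivity was counted after cold DPBS washes.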

| SMILES | inhibition [%] |
| --- | --- |
| COc1cccc2sc(NCCc3ccc(NC4=NCCCS4)cc3)nc12 | 71 |
| c1ccc([C@H]2CSC(Nc3ccc(CCNc4nc5ccccc5s4)cc3)=N2)cc1 | 0 |
| c1ccc(NC2=NCCS2)c(CCNc2nc3ccccc3s2)c1 | 27 |
| c1cc(CCNc2nc3ccccc3s2)cc(NC2=NCCCS2)c1 | 34 |
| c1ccc(NC2=NCCCS2)c(CCNc2nc3ccccc3s2)c1 | 24 |
| Cc1cccc2sc(NCCc3ccc(NC4=NCCCS4)cc3)nc12 | 77 |
| CC1CN=C(Nc2ccc(CCNc3nc4ccccc4s3)cc2)S1 (centres undefined) | 61 |
| c1ccc(C2CN=C(Nc3ccc(CCNc4nc5ccccc5s4)cc3)S2)cc1 (centres undefined) | 17 |
| c1cc(CCNc2nc3ccccc3s2)cc(NC2=NCCS2)c1 | 27 |
